Screening results as filed in PubChem.
Cneo AK release: Cryptococcus neoformans lysis via adenylate kinase release; C. neoformans lysis, adenylate kinase release luminescence, 4 h; normalised: neutral wells 0, clomiphene wells 100; lysis activity, % at 15 µM; 0.2% of 360,000 active; AID 651654;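 active = mean lysis activity across replicates of at least 80%, whatever share of replicates individually reach that level; inactive = mean lysis activity below 80%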
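Schedule: static 4 h at 37 °C with compound, 1 h detection; system: C. neoformans cells; benchmarks: Clomiphene as positive control; buffer or medium: fresh YPD medium; measure: luminescence rise reflecting yeast cell lysis; measured by: luminescent adenylate kinase detection reagent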
C2C12 statin: suppressors of simvastatin-induced myotoxicity in C2C12 myotubes. 0.78% of 330,000 active. rescue of ATP level, % at 7.49 µM. ATP luminescence, 48 h; scaled: DMSO 0, geranylgeraniol control 100. AID 602340;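 active = mean ATP rescue above about 67%, or every replicate alone reaching that limit, limit read from the data, passing the limit was not always enough; inconclusive = no clear call, values can overlap the other calls; inactive = mean under the limit and some replicate under it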;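 note: myotubes were challenged with 10 µM simvastatin during compound exposure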
XiGFP reactiv: activators of X-chromosome reactivation in mouse fibroblasts; XiGFP mouse fibroblasts, % GFP-positive cells imaging, 3 d; cells co-treated with 5-aza-dC sensitizer; scaled so ellipticine positive control = 100%; activation, % at 7.58 µM; 0.055% of 360,000 active;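 active = mean normalized replicate activation at least 10% and every replicate at or above 10%; inconclusive = only one of the two criteria met; inactive = mean below 10% and not all replicates reach 10%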;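 note: 0% = median of on-plate neutral control wells and 100% = ellipticine 6 µM median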
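Material: XiGFP fibroblasts, SV40-immortalized. Buffer or medium: DMEM plus 5-aza-dC sensitizer. Compound: single concentration per compound, delivered by pin transfer. Times: 3 days compound exposure. Controls: ellipticine 6 µM.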
DENV2 CPE rescue: protects cells from dengue virus 2 cytopathic effect | DENV2-infected cells, cytopathic effect rescue, plate reader | CPE inhibition, % at 9.99 µM | 1.7% of 350,000 active | AID 651640; in the data active = CPE inhibition above about 20%, passing the limit was not always enough; inconclusive = no clear call, values can overlap the other calls; tested in BHK-21 cells;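 note: 0% = median of neutral control wells and 100% = median of positive control wells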
Active calls of the source: *; ? = inconclusive; . = no result given; ! = not active in a repeat. Shown are actives, neighbours in structure and some others; about 2.1% of the full set was active somewhere.

SMILES	Cneo AK release	C2C12 statin	XiGFP reactiv	DENV2 CPE rescue
C/C=C/c1cnc2c(c1)C(=O)N([C@@H](C)CO)C[C@@H](C)[C@H](CN(C)C(=O)C1CC1)O2	.	-19	-1	.
O=C(C[C@@H]1C[C@@H]2c3cc(NC(=O)Nc4ccc(F)cc4)ccc3O[C@@H]2[C@H](CO)O1)NCC1CC1	2	5	0	14
CCCNC(=O)C[C@@H]1C[C@H]2c3cc(NC(=O)NC4CCCC4)ccc3O[C@H]2[C@@H](CO)O1	-1	-6	0	-2
COc1ccc(S(=O)(=O)N(C)C[C@H]2Oc3ccc(NS(=O)(=O)c4ccc(C)cc4)cc3C(=O)N([C@H](C)CO)C[C@H]2C)cc1	.	.	0	-2
CC(=O)N1CCN(c2nc(-c3ccco3)c3c(c2C#N)CC(C)(C)SC3)CC1	-2	-3	.	.
COc1ccc(CCn2c(C)cc(C(=O)CN3C(=O)C(=O)N(Cc4ccco4)C3=O)c2C)cc1	0	-130	34*	2
CCCNC(=O)c1cn(CC)c2cc(N3CCN(C(=O)c4ccco4)CC3)c(F)cc2c1=O	-3	-15	0	-1
CCOc1ccc(CNC(=S)NCc2ccc(OCC)cc2)cc1	.	.	0	1
O=S(=O)(NN=C1CCCCC1)c1ccccc1	0	115*	0	2
COc1cccc(-c2ccc([C@@H]3[C@@H](CO)N4CCCCN(CC5CC5)C[C@H]34)cc2)c1	-3	-5	0	43*
O=C(Nc1ccccc1)N[C@@H]1CC[C@@H](CCNC(=O)c2ccccc2F)O[C@H]1CO	107*	-2	0	-9
CCC1(C)Cc2ccccc2C(=O)N1 (stereo unspecified)	-2	0	0	-4
CCCCCCN1C[C@H](n2cc(-c3ccc(F)cc3)nn2)[C@@H](O)C[C@@H]1c1ccccc1	0	3	0	93*
CO[C@@H]1CN(C)C(=O)c2cc(NC(=O)c3cc(C)on3)ccc2OC[C@H](C)N(CC2CC2)C[C@H]1C	-3	0	0	-6
CCOc1ccc2c(c1)nc(SCC(=O)c1ccc(Br)s1)n2C	-1	70*	.	.
C[C@@H]1CCCCO[C@@H](CN(C)Cc2ccccc2)[C@H](C)CN([C@@H](C)CO)C(=O)c2cc(NC(=O)NC3CCCCC3)ccc2O1	49	.	-1	24*
C[C@H](CO)N1C[C@H](C)[C@@H](CN(C)C(=O)Nc2ccc(F)cc2)Oc2c(NS(=O)(=O)c3cn(C)cn3)cccc2C1=O	-62	25	0	-9
O=C(O)C(Cc1ccc(Cl)cc1)NS(=O)(=O)c1ccc(Cl)cc1 (stereo unspecified)	-2	7	0	23*
COc1ccccc1N(CC(=O)NCCSc1ccccc1)S(=O)(=O)c1ccccc1	-5	.	0	13
CC(O)(Cc1cccnc1)c1cccs1 (stereo unspecified)	.	.	0	77*
C[C@@H]1CN([C@@H](C)CO)C(=O)Cc2cc(N(C)C)ccc2O[C@H]1CN(C)C(=O)Nc1ccc2c(c1)OCO2	-6	-6	-1	30*
CCNC(=O)C[C@H]1CC[C@H](NC(=O)NC2CCCCC2)[C@@H](CO)O1	107*	-6	0	.
Cc1noc(C)c1S(=O)(=O)Nc1ccc2c(c1)CC(=O)N([C@H](C)CO)C[C@@H](C)[C@H](CN(C)Cc1ccc(-c3ccccc3)cc1)O2	.	111*	-1	5
CC1CCC(CN2CCN=C2Nc2ccccc2)CC1 (stereo unspecified)	5	-15	0	40*
COc1ccc(C2c3cc(OC)c(OC)cc3CC3C(=O)OCC32)cc1OC (stereo unspecified)	0	96*	0	-6
SMILES	Cneo AK release	C2C12 statin	XiGFP reactiv	DENV2 CPE rescue
CCN(CC)C(=O)C1=C(C)N(CCCN2CCCC2=O)C(=O)C(CC(=O)NCC2CCCCC2)C1 (stereo unspecified)	-1	-4	0	74*
C[C@H](CO)N1C[C@H](C)[C@@H](CN(C)Cc2ccncc2)Oc2ncc(C#CC3CCCC3)cc2C1=O	18	-42	0	-6
C[C@@H]1CN([C@@H](C)CO)C(=O)c2cccc(NS(=O)(=O)c3ccccc3)c2O[C@@H]1CN(C)Cc1ccc(C(=O)O)cc1	3	-3	0	10
O=[N+]([O-])c1ccc(COc2ccccc2CN2CCCC2)cc1	-1	0	0	2
CCC(=O)OCCNc1cc(Sc2nc3ccccc3s2)c2nonc2c1[N+](=O)[O-]	-1	102*	.	.
O=C1CC(N2CCN(S(=O)(=O)c3ccccc3F)CC2)C(=O)N1c1ccccc1Cl (stereo unspecified)	0	2	0	-7
CC(C)NC(=O)N(C)C[C@H]1OCCCC[C@@H](C)Oc2ccc(NS(=O)(=O)c3ccc(Cl)cc3)cc2C(=O)N([C@H](C)CO)C[C@H]1C	-5	.	0	9
CCN(C(=O)c1nn(-c2ccc(OC)cc2)c(=O)c2c1c1ccccc1n2C)c1ccc(OC)cc1	-2	107*	0	0
COc1ccc(C(=O)NCCOc2cccc(Oc3ccccc3)c2)cc1OC	1	14	0	48*
O=C(NCC1CC1)[C@H]1[C@H](CO)[C@H]2Cn3c(ccc(C4=CCCC4)c3=O)[C@@H]1N2C(=O)C1CC1	0	11	0	-7
CC1(CCc2ccccc2)NC(=O)NC1=O (stereo unspecified)	.	-4	0	0
CCC(=O)N[C@@H]1CC[C@@H](CCn2cc(-c3cccc(OC)c3)nn2)O[C@@H]1CO	-2	-4	1	?
O=C(C[C@H]1CC[C@H]2[C@@H](COC[C@H](O)CN2Cc2ccccc2F)O1)N1CCc2ccccc2C1	77	9	1	28*
COc1ccc(S(=O)(=O)Nc2ccc3c(c2)C(=O)N([C@@H](C)CO)C[C@@H](C)[C@H](CN(C)C(=O)Cc2ccccc2)OCCCC[C@H](C)O3)cc1	-6	.	0	24*
COc1ccccc1CNC(=O)C[C@@H]1CC[C@H]2[C@@H](COC[C@H](O)CN2Cc2ccccc2)O1	1	2	0	-3
C[C@@H]1CN([C@H](C)CO)C(=O)c2cc(NC(=O)c3ccncc3)ccc2O[C@H]1CN(C)Cc1ccccc1	-11	-20	0	5
CO[C@@H]1CN(C)C(=O)c2ccc(NS(=O)(=O)c3ccccc3C)cc2OC[C@@H](C)N(S(=O)(=O)c2ccccc2)C[C@H]1C	0	-15	0	-12
Cc1noc(C)c1NC(=O)Nc1ccc2c(c1)CC(=O)N([C@@H](C)CO)C[C@@H](C)[C@@H](CN(C)Cc1ccc(C(F)(F)F)cc1)O2	-1	36	0	-9
CS(=O)(=O)N1[C@H](CO)[C@@H](c2ccc(C#CC3CC3)cc2)[C@@H]1C#N	1	16	0	26*
Cc1noc(C)c1NC(=O)N(C)C[C@@H]1Oc2ccc(NC(=O)NC(C)C)cc2CC(=O)N([C@H](C)CO)C[C@H]1C	102*	-8	0	4
CN(C)c1ccc(C2C3C(=O)N(c4ccc(C(=O)O)cc4)C(=O)C3ON2c2ccccc2)cc1 (stereo unspecified)	-9	101*	.	.
CS(=O)(=O)Nc1nc2n(n1)C(c1ccc(F)cc1)CC(c1ccccc1)N2 (stereo unspecified)	-1	-3	0	0
C[C@H](CO)N1C[C@H](C)[C@H](CN(C)C(=O)NC2CCCC2)Oc2cc(/C=C/c3ccccc3)ccc2S1(=O)=O	6	11	0	-3
